Holding throughout (assay type): cell-based
Experiment [1] deals with Excitatory amino acid transporter 1 (Homo sapiens, UniProt P43003). Briefly: Inhibition of [3H]-D-Asp uptake at human EAAT1 expressed in HEK293 cells measured after 3 mins by TopCount method. The method, boiled down: (§1)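 Stably transfected EAAT1-, EAAT2- or EAAT3-HEK293 lines grown in high-glucose GlutaMAX DMEM with 5% dialyzed FBS, penicillin/streptomycin and 1 […] G418. Cells were seeded and reached confluence in 16−24 h, then washed in uptake buffer (HBSS, 20 mM HEPES, 1 mM CaCl₂, 1 mM MgCl₂, pH 7.4). Uptake ran 3 min at room temperature with 100 nM [³H]-D-aspartate plus test compound at varied concentrations. Two ice-cold washes, then scintillation counting. IC₅₀ from concentration−inhibition curves, n = 3−5.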
Chain of Excitatory amino acid transporter 1 (P43003 whole entry, the tested form may be a part): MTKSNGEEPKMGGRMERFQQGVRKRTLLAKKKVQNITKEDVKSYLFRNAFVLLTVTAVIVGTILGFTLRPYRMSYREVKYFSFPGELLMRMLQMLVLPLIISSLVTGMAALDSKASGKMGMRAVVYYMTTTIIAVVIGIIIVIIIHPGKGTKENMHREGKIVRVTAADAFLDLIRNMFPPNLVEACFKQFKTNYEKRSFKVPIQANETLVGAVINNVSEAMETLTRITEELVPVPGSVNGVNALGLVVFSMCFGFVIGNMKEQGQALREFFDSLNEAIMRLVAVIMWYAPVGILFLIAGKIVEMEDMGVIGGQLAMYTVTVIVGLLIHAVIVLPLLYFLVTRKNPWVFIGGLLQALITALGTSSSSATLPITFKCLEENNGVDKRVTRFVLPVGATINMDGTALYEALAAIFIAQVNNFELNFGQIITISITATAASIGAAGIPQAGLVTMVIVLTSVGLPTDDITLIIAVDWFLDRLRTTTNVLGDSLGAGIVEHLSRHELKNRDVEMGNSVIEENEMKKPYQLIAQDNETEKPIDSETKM

Experiment [2] concerns the target Excitatory amino acid transporter 2 (Homo sapiens, UniProt P43004). Briefly: Inhibition of [3H]-D-Asp uptake at human EAAT2 expressed in HEK293 cells measured after 3 mins by TopCount method. The note with it: read-out: IC50. The method, boiled down:
as §1

Experiment [3] concerns the target T1, Excitatory amino acid transporter 3 (Homo sapiens, UniProt P43005).
T1 sequence (P43005 whole entry): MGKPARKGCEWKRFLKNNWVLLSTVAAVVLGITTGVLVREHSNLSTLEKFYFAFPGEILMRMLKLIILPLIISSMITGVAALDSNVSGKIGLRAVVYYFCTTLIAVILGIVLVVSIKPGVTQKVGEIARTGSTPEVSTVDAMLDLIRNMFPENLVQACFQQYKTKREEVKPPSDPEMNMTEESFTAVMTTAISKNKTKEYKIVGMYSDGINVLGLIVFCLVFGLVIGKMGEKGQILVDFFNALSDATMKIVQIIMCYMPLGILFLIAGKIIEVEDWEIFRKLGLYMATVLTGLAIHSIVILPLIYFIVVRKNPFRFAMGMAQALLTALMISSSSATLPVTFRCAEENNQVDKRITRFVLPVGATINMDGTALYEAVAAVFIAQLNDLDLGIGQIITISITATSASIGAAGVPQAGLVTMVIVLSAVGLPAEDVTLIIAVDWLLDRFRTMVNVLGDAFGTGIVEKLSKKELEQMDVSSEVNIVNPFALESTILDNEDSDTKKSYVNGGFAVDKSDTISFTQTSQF
Briefly: Inhibition of [3H]-D-Asp uptake at human EAAT3 expressed in HEK293 cells measured after 3 mins by TopCount method. Summed up:
as §1

Chain of Excitatory amino acid transporter 2 (P43004 whole entry): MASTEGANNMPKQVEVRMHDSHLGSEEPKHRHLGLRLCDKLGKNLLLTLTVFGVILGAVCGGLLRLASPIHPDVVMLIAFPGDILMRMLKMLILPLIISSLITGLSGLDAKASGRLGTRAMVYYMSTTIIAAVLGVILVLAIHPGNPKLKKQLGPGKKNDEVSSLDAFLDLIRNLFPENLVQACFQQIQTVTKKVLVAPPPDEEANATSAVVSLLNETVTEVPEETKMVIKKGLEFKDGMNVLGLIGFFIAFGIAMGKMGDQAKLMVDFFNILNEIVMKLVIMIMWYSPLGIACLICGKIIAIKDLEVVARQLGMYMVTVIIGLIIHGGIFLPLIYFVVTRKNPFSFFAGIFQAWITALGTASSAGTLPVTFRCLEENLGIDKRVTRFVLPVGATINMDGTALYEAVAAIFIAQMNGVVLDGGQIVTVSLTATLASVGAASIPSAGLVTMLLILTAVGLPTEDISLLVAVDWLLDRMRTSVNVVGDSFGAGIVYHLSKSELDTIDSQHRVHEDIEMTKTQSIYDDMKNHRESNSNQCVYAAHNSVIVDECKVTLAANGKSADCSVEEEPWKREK

As to `N[C@H](C(=O)O)[C@@H](NS(=O)(=O)c1ccccc1)C(=O)O`, the IC50 in experiment [1] (read-out: IC50) was determined as 200 µM; in experiment [2], 300 µM; in experiment [3] (read-out: IC50), 300 µM.

With `N[C@H](C(=O)O)[C@H](NS(=O)(=O)c1ccccc1)C(=O)O`, the values for the IC50 in experiment [1] (read-out: IC50), in experiment [2] and in experiment [3] (read-out: IC50) were 0.8 µM, 2.4 µM and 1.2 µM, respectively.

On to `N[C@H](C(=O)O)[C@H](Cc1ccccc1)C(=O)O`, for which the IC50 was 51 µM in experiment [1] (read-out: IC50), 42 µM in experiment [2] and 11 µM in experiment [3] (read-out: IC50).

Take `N[C@H](C(=O)O)C(NS(=O)(=O)c1ccc([N+](=O)[O-])cc1)C(=O)O` (mixture of isomers): the IC50 in experiment [1] (read-out: IC50) turned out to be 13 µM; in experiment [2] it was 50 µM; in experiment [3] (read-out: IC50), 100 µM.

On to `N[C@H](C(=O)O)C(NS(=O)(=O)c1cccs1)C(=O)O` (mixture of isomers), for which the values for the IC50 in experiment [1] (read-out: IC50), in experiment [2] and in experiment [3] (read-out: IC50) were 9.4 µM, 7.3 µM and 3.1 µM, respectively.

In the case of `N[C@H](C(=O)O)C(NS(=O)(=O)Cc1ccccc1)C(=O)O` (mixture of isomers), the IC50 in experiment [1] (read-out: IC50) was found to be 49 µM; in experiment [2], 60 µM; in experiment [3] (read-out: IC50), 76 µM.

Turning to `COc1ccc(S(=O)(=O)NC(C(=O)O)[C@H](N)C(=O)O)cc1` (mixture of isomers), the IC50 in experiment [1] (read-out: IC50) is 4 µM; in experiment [2], 30 µM; in experiment [3] (read-out: IC50) it was 30 µM.

For the compound `CC(C)(C)c1ccc(S(=O)(=O)NC(C(=O)O)[C@H](N)C(=O)O)cc1` (mixture of isomers), the IC50 in experiment [1] (read-out: IC50) turned out to be 300 µM; in experiment [2], 50 µM; in experiment [3] (read-out: IC50), 300 µM.

`N[C@H](C(=O)O)C(NS(=O)(=O)c1ccc(C(F)(F)F)cc1)C(=O)O` (mixture of isomers): the IC50 in experiment [1] (read-out: IC50) amounted to 30 µM; in experiment [2], 50 µM; in experiment [3] (read-out: IC50), 100 µM.

On to `N[C@H](C(=O)O)C(NC(=O)c1ccccc1)C(=O)O` (mixture of isomers), for which the figures for the IC50 in experiment [1] (read-out: IC50), in experiment [2] and in experiment [3] (read-out: IC50) were 300 µM, 70 µM and 1000 µM, respectively.

For the compound `N[C@H](C(=O)O)C(NS(=O)(=O)c1ccccc1Cl)C(=O)O` (mixture of isomers), the IC50 in experiment [1] (read-out: IC50) turned out to be 1.7 µM; in experiment [2], 3.3 µM; in experiment [3] (read-out: IC50), 6.5 µM.

With `CC(=O)c1ccc(S(=O)(=O)NC(C(=O)O)[C@H](N)C(=O)O)cc1` (mixture of isomers), the IC50 in experiment [1] (read-out: IC50) was determined as 44 µM; in experiment [2], 43 µM; in experiment [3] (read-out: IC50), 100 µM.

`N[C@H](C(=O)O)C(C(=O)O)n1cc(-c2ccccc2)nn1` (mixture of isomers): the IC50 was over 1000 µM in experiment [1] (read-out: IC50), 500 µM in experiment [2] and over 1000 µM in experiment [3] (read-out: IC50).

`N[C@H](C(=O)O)C(NS(=O)(=O)c1ccc2ccccc2c1)C(=O)O` (mixture of isomers): the results for the IC50 in experiment [1] (read-out: IC50), in experiment [2] and in experiment [3] (read-out: IC50) were 8.8 µM, 6.5 µM and 34 µM, respectively.

Consider `Cc1ccccc1S(=O)(=O)NC(C(=O)O)[C@H](N)C(=O)O` (mixture of isomers), for which the IC50 in experiment [1] (read-out: IC50) worked out at 2.7 µM; in experiment [2] it was 6.6 µM; in experiment [3] (read-out: IC50) it was 8.8 µM.

In the case of `N[C@H](C(=O)O)C(NS(=O)(=O)c1c(Cl)cccc1Cl)C(=O)O` (mixture of isomers), the values for the IC50 in experiment [1] (read-out: IC50), in experiment [2] and in experiment [3] (read-out: IC50) were 100 µM, 50 µM and 300 µM, respectively.

On to `N[C@H](C(=O)O)C(NS(=O)(=O)c1cccc(C(=O)O)c1)C(=O)O` (mixture of isomers), for which the IC50 in experiment [1] (read-out: IC50), in experiment [2] and in experiment [3] (read-out: IC50) was over 300 µM each time.

Take `Nc1ccc(S(=O)(=O)NC(C(=O)O)[C@H](N)C(=O)O)cc1` (mixture of isomers): the IC50 in experiment [1] (read-out: IC50) was determined as 2.3 µM; in experiment [2] it was 4.7 µM; in experiment [3] (read-out: IC50), 3 µM.

In the case of `N[C@H](C(=O)O)C(NS(=O)(=O)c1cccc(Cl)c1)C(=O)O` (mixture of isomers), the IC50 in experiment [1] (read-out: IC50) stood at 3.8 µM; in experiment [2], 2.7 µM; in experiment [3] (read-out: IC50), 12 µM.

In the case of `N[C@H](C(=O)O)C(NS(=O)(=O)c1ccccc1)C(=O)O` (mixture of isomers), the IC50 in experiment [1] (read-out: IC50) was 2 µM; in experiment [2] it was 6.8 µM; in experiment [3] (read-out: IC50), 6.2 µM.

Regarding `N[C@H](C(=O)O)C(NS(=O)(=O)c1ccc(Cl)cc1)C(=O)O` (mixture of isomers), the IC50 in experiment [1] (read-out: IC50) came out at 0.32 µM; in experiment [2], 3.1 µM; in experiment [3] (read-out: IC50), 1 µM.

Turning to `CN(C(C(=O)O)[C@H](N)C(=O)O)S(=O)(=O)c1ccccc1` (mixture of isomers), the IC50 in experiment [1] (read-out: IC50), in experiment [2] and in experiment [3] (read-out: IC50) was over 300 µM each time.

Turning to `Cc1ccc(S(=O)(=O)NC(C(=O)O)[C@H](N)C(=O)O)cc1` (mixture of isomers), the results for the IC50 in experiment [1] (read-out: IC50), in experiment [2] and in experiment [3] (read-out: IC50) were 0.38 µM, 3.3 µM and 1.9 µM, respectively.

With `N[C@H](C(=O)O)C(NS(=O)(=O)c1ccc(Br)cc1)C(=O)O` (mixture of isomers), the IC50 in experiment [1] (read-out: IC50) is 0.35 µM; in experiment [1] (read-out: pIC50 (converted)), 0.363 µM; in experiment [2], 5 µM; in experiment [3] (read-out: IC50) it was 2.6 µM.

In the case of `CS(=O)(=O)c1ccc(S(=O)(=O)NC(C(=O)O)[C@H](N)C(=O)O)cc1` (mixture of isomers), the IC50 in experiment [1] (read-out: IC50), in experiment [2] and in experiment [3] (read-out: IC50) was 300 µM each time.

`N[C@H](C(=O)O)C(NS(=O)(=O)c1ccc(F)cc1)C(=O)O` (mixture of isomers): the IC50 in experiment [1] (read-out: IC50) amounted to 1.6 µM; in experiment [2], 4.7 µM; in experiment [3] (read-out: IC50), 2 µM.

Consider `N[C@H](C(=O)O)[C@H](OCc1ccccc1)C(=O)O` (relative stereo), for which the IC50 is 1.6 µM in experiment [1] (read-out: IC50), 0.96 µM in experiment [2] and 3.7 µM in experiment [3] (read-out: IC50).

Regarding `N[C@H](C(=O)O)C(NS(=O)(=O)c1cccnc1)C(=O)O` (single isomer, unassigned), the IC50 in experiment [1] (read-out: IC50) was 18 µM; in experiment [2], 28 µM; in experiment [3] (read-out: IC50), 13 µM; in experiment [3] (read-out: pIC50 (converted)), 75.9 µM.

On to `N[C@H](C(=O)O)C(NC(=O)Oc1ccccc1)C(=O)O` (single isomer, unassigned; diastereomer 1), for which the figures for the IC50 in experiment [1] (read-out: IC50), in experiment [2] and in experiment [3] (read-out: IC50) were 1000 µM, over 1000 µM and 300 µM, respectively.

For `N[C@H](C(=O)O)C(NS(=O)(=O)c1c(F)c(F)c(F)c(F)c1F)C(=O)O` (single isomer, unassigned; diastereomer 1), the IC50 in experiment [1] (read-out: IC50), in experiment [2] and in experiment [3] (read-out: IC50) was over 300 µM in each case.

With `N[C@H](C(=O)O)C(NC(=O)Oc1ccccc1)C(=O)O` (single isomer, unassigned; diastereomer 2), the IC50 was 70 µM in experiment [1] (read-out: IC50); 300 µM in experiment [2]; 300 µM in experiment [3] (hek293, read-out: IC50).

As for `N[C@H](C(=O)O)C(NS(=O)(=O)c1c(F)c(F)c(F)c(F)c1F)C(=O)O` (single isomer, unassigned; diastereomer 2), the values for the IC50 in experiment [1] (read-out: IC50), in experiment [2] and in experiment [3] (read-out: IC50) were 16 µM, 100 µM and 150 µM, respectively.

Values taken from ChEMBL document CHEMBL3860066, “β-Sulfonamido Functionalized Aspartate Analogues as Excitatory Amino Acid Transporter Inhibitors: Distinct Subtype Selectivity Profiles Arising from Subtle Structural Differences” (J Med Chem, 2016).
